APP 5UTR inh: APP translation inhibition; SH-SY5Y APP 5'UTR-luciferase reporter, luminescence; inhibition, % at 2 µM; hit rate 0.82% among 190,000; AID 1285;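 active means inhibition above a set limit, derived from the sample mean plus 3 SD, cut at about 45% in these data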
b-catenin transl: beta-catenin nuclear translocation modulation; HeLa beta-catenin nuclear translocation, immunofluorescence imaging; nuclear translocation activity, % at 5 µM; hit rate 0.3% among 190,000; AID 1665;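 active means nuclear translocation activity above 50% at 5 µM, with a well cell count of 50 or more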;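 further: per-cell ratio of nuclear to cytoplasmic median beta-catenin stain intensity; plate controls were DMSO negative control for no effect and GSK-3 inhibitor IX positive control for full effect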
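Test system: HeLa cells, endogenous beta-catenin; Compound: single 5 µM dose plus 0.02–20 µM confirmation series; Times: compound exposure 24 h at 37°C; Signal: fluorescence imaging of beta-catenin antibody stain plus DAPI; Read-out: % activation, nuclear-to-cytoplasmic median beta-catenin signal ratio per cell.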
Ba/F3 V617F tox: reduce viability of Ba/F3 cells dependent on JAK2V617F | Ba/F3 EpoR-JAK2V617F viability, ATP luminescence | inhibition, % at 5.6 µM | hit rate 1.1% among 220,000;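 active means inhibition above the campaign mean plus 3 SD over all tested compounds, cut at about 24% in these data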;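 further: cytokine-independent growth of Ba/F3 cells driven by EpoR plus mutant JAK2; 0% = DMSO-treated cells and 100% = JAK inhibitor I control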
IEC-6 cytotox: IEC-6 cytotoxicity, counter-screen for KLF5 inhibitors | AID 1825 | inhibition, % at 5 µM | hit rate 0.78% among 290,000 | luminescence viability;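 further: 0% = plate median of test compound wells and 100% = cytotoxic reference compound wells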
BaF3 tox: counter-screen for JAK2V617F inhibitors: parental Ba/F3 viability inhibitors | hit rate 1.1% among 220,000 | inhibition, % at 5.6 µM | CellTiter-Glo ATP luminescence;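 active means inhibition above a per-campaign cutoff, the mean inhibition of all tested compounds plus 3 SD, cut at about 27% in these data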;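 further: 0% = DMSO wells and 100% = JAK Inhibitor I control wells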
MT stabilize HCS: microtubule stabilization, imaging screen. AID 2205. hit rate 0.83% among 200,000. % tubulin-high responders, % at 10 µM. HeLa tubulin immunostaining HCS, 24 h; share of cells brighter than vehicle mean+2SD;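 active means plate Z-score above 3 for both tubulin-high and condensed-nucleus cell shares, with cell loss under 80%, at 10 µM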;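 further: anti alpha tubulin signal scored within the nucleus-defined area of each cell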
IEC-6 cytotox cf: confirmation of cytotoxic compounds in rat IEC-6 intestinal epithelial cells. inhibition, % at 5 µM. shares compounds with IEC-6 cytotox. hit rate 63% among 1,900. AID 1907. IEC-6 rat intestinal epithelial viability, luminescence;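 further: 0% = vehicle and 100% = reference cytotoxic drug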
* marks the source's active call; other numbers are inactive results; / = no result shown. An excerpt weighted towards active compounds, which were near 2.2% of everything screened. Unless noted, no stated cut-off is given here; in the data, active means inhibition above about 22%; inactive means the rest.

SMILES	APP 5UTR inh	b-catenin transl	Ba/F3 V617F tox	IEC-6 cytotox	BaF3 tox	MT stabilize HCS	IEC-6 cytotox cf
CCC(NC(=S)NCc1ccc(F)cc1)c1ccc(C)cc1 (centres undefined)	/	/	/	5	/	/	/
CCOc1ccccc1CNS(=O)(=O)c1ccc(-c2cnc(C3CC3)o2)cc1	/	/	/	75*	/	/	55*
CNc1nc(SC)nc2ccccc12	-4	1	-2	7	-2	4	/
Cc1ccc2c(c1)N(CC(=O)N1CCCCC1C)C(=O)CO2 (centres undefined)	/	/	/	-5	/	/	/
O=C(CSc1n[nH]c(-c2ccccn2)n1)Nc1ccc(Cl)cc1	/	/	/	44*	/	/	29*
CN1C2CCC1/C(=C\c1ccccc1F)C(=O)/C2=C/c1ccccc1F	0	-3	17	33*	4	3	0
Cc1ccc(C(=O)CCNc2ccc(F)c(Cl)c2)o1	-31	2	46*	31*	58*	2	34*
CC(C)c1ccc([N+](=O)[O-])cc1S(=O)(=O)N1CCN(C)CC1	/	/	/	5	/	/	/
CCC1=Nc2cc(C(=O)NCc3ccco3)ccc2Sc2ccc(C)cc21	94*	74*	86*	81*	84*	4	65*
Cc1cccc(NC(=O)CCc2nnc3ccc(NCc4ccco4)nn23)n1	/	/	/	-5	/	/	/
O=C(Cc1ccc(N2CCNC2=O)cc1)N1CCCC(Nc2ccc(F)c(F)c2)C1 (centres undefined)	/	/	/	48*	/	/	35*
CN(Cc1ccccc1)C1=CC(=[N+]2CCCCC2)CC(C)(C)C1	/	2	98*	34*	79*	/	19
O=C(CCCN1C(=O)C2CC=CCC2C1=O)Nc1ccccc1F (centres undefined)	/	/	/	1	/	/	/
O=C(COC(=O)/C=C/c1ccccc1Cl)NCCNC(=O)COC(=O)/C=C/c1ccccc1Cl	/	/	/	-3	/	/	/
O=C(O)CSC1CC(=O)N(c2ccc(Br)cc2)C1=O (centres undefined)	/	/	/	-3	/	/	/
Cc1cccc(NC(=O)C2(c3cccs3)CCOCC2)c1	16	2	0	-4	4	4	/
CC1=C/C(=N\NC(=S)Nc2cccnc2)CC(C)(C)C1	-1	0	8	29*	7	3	59*
C/C(CC(=O)Nc1cc(C)ccn1)=N\NC(=O)c1cccc(C)c1O	/	/	/	-6	/	/	/
O=C(CC(=O)NCc1ccc(Cl)cc1)NCc1ccccc1	/	/	/	-6	/	/	/
CCC(=NC)C1=C(O)CC(c2ccccc2)CC1=O (centres undefined)	/	/	/	-6	/	/	/
CN1CCN(c2ccc(NC(=O)c3ccc(-c4ccc(Br)cc4)o3)cc2)CC1	2	-3	6	25*	10	3	-6
O=S(=O)(Nc1ccc2ccccc2n1)c1ccccc1	/	/	/	2	/	/	/
CC1CC(C)CN(CCCNC(=O)Cn2cccc2C(=O)c2ccccc2)C1 (centres undefined)	/	/	/	0	/	/	/
CC(=O)Nc1cccc(NC(=S)Nc2cccc3ccccc23)c1	/	/	/	6	/	/	/
NS(=O)(=O)c1ccc(-n2nncc2-c2ccco2)cc1	/	/	/	-1	/	/	/
SMILES	APP 5UTR inh	b-catenin transl	Ba/F3 V617F tox	IEC-6 cytotox	BaF3 tox	MT stabilize HCS	IEC-6 cytotox cf
O=C(Nc1ccc2nc3n(c(=O)c2c1)CCCCC3)c1c(F)ccc([N+](=O)[O-])c1F	/	/	/	92*	/	/	32*
O=C(N/N=C/c1cc2cc3c(cc2nc1Cl)OCO3)c1ccncc1	/	0	2	-3	-4	/	/
Cc1ccc(C)c(C2NC(=O)c3ccccc3N2)c1 (centres undefined)	/	64*	42*	63*	39*	/	51*
COc1cc(NC(=O)c2ccccc2)c(OC)cc1NC(=O)Cc1ccc(C)cc1	/	/	/	5	/	/	/
CC(=O)c1ccccc1OCCCCN1CCCCC1	/	/	/	-2	/	/	/
C=CCn1c(CSc2ccccc2[N+](=O)[O-])n[nH]c1=S	/	/	/	6	/	/	/
Cc1ccccc1NC(=S)Nc1cccc2cnccc12	-11	1	2	44*	6	3	-1
CCC(C)OC(=O)c1[nH]c2c(c1C)C(=O)CC(c1ccc(N(C)C)cc1)C2 (centres undefined)	-22	0	3	5	6	2	/
Oc1ccc(Oc2ccc(Oc3ccc(O)cc3)cc2)cc1	/	/	/	42*	/	/	-8
Cc1ccc(NC(=O)Cc2noc3ccccc23)nc1	-22	0	0	23*	1	4	5
O=C(c1ccco1)c1coc2c1cc(O)c1ccccc12	-60	1	-1	25*	-1	4	6
O=Cc1[nH]c2ccccc2c1N(C(=O)CCl)c1ccc([N+](=O)[O-])cc1	/	-1	-2	-3	-2	/	/
O=C(O)c1ccc(N/N=C/c2cc3ccccc3nc2Cl)cc1	/	0	12	22*	1	/	31*
Cc1ccc(NC(=S)NNC(=O)c2ccccc2OC(F)F)cc1	-14	1	26*	28*	41*	45*	11
COc1ccc(NS(=O)(=O)c2ccc3ccccc3c2)c2ncccc12	/	/	/	60*	/	/	52*
COc1cc2c(cc1OC)C(C)N(C(=O)Nc1cc(C)cc(C)c1)CC2 (centres undefined)	/	/	/	76*	/	/	55*
Cc1cc(NCc2ccccn2)n2nc(C)c(-c3ccccc3)c2n1	/	-2	9	81*	9	/	18
CCCc1cc(=O)oc2cc(OCC(=O)NCCCN3CCOCC3)ccc12	/	/	/	5	/	/	/
Oc1c(C(Nc2nccs2)c2ccc(C(F)(F)F)cc2)ccc2cccnc12 (centres undefined)	66*	-1	60*	44*	54*	7	62*
CCCOc1ccc(S(=O)(=O)n2cc(F)c(=O)[nH]c2=O)cc1	/	/	/	44*	/	/	7
NC(=O)CSc1nc(-c2ccccc2)nc2ccccc12	/	/	/	3	/	/	/
COc1ccc(N/C=C/C(=O)c2ccc(OC)c(OC)c2)cc1	/	0	0	6	-5	/	/
CC(C)(C)c1ccc(-n2nc(C(N)=O)c(O)cc2=O)cc1	7	-2	3	7	3	2	/
CN1CCc2cc3c(c4c2[C@H]1[C@H](O)c1ccccc1-4)OCO3	4	/	65*	44*	65*	3	5
COC(=O)c1cccc(/C=N/NC(N)=S)c1O	/	-4	0	49*	7	/	12
CC(=O)NC(c1ccc(Cl)cc1Cl)c1ccc2cccnc2c1O (centres undefined)	/	/	/	49*	/	/	73*
O=C(c1cc(COc2ccc3ncccc3c2)on1)N1CCC(O)CC1	-4	0	0	1	3	5	/
COc1cc2c(cc1OC)CN(C(=O)/C=C/c1ccccc1[N+](=O)[O-])CC2	/	/	/	24*	/	/	16

High-throughput results: PubChem, several laboratories
